Measured values as given in ChEMBL document CHEMBL5724801, “EUbOPEN Chemogenomics Library - Multiplex” (2024).
Where “and” joins values, the source holds several entries; their conditions need not be identical. Identical values can stand only once.

Test system: Fibroblast
Assay: Multiplex assay against human fibroblast
Assay type: toxicity, cell-based
Method in brief: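 Live cells were stained at seeding with Hoechst33342, BioTracker Green Microtubule Cytoskeleton Dye, MitoTracker Red and Annexin V Alexa Fluor 680. Following compound addition, they were imaged on a CQ1 microscope at 37°C and 5% CO2 and gated by CellPathfinder machine learning into Hoechst high-intensity objects or normal cells, with normal cells split into healthy, pyknosed or fragmented nuclei and pyknosed cells into mitotic or apoptotic. Tubulin, mitochondrial-mass and membrane-permeability phenotypes are per cents of healthy-nucleus cells.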

[1] = 12 h, 1 µM, compound concentration 1 uM
[2] = 12 h, 10 µM, compound concentration 10 uM
[3] = 24 h, 1 µM, compound concentration 1 uM
[4] = 24 h, 10 µM, compound concentration 10 uM
[5] = 48 h, 1 µM, compound concentration 1 uM
[6] = 48 h, 10 µM, compound concentration 10 uM

SMILES: Cc1noc(-c2ccc(-c3ccc(CC(=O)O)cc3)cc2)c1NC(=O)O[C@H](C)c1ccccc1Cl
- Population Apoptotic (%) [1]: 22% and 58%
- Population Fragmented Nuclei (%) [1]: 14% and 21%
- Population Healthy Nuclei (%) [1]: 77% and 60%
- Population Hoechst High Intensity Objects (%) [1]: 0% and 5%
- Population Membrane Permeable-Phenotype (%) [1]: 0% and 5%
- Population Mitochondria Different-Phenotype (%) [1]: 1% and 2%
- Population Mitotic Cells (%) [1]: 77% and 41%
- Population Normal (%) [1]: 100% and 95%
- Population Pyknosed Nuclei (%) [1]: 8% and 18%
- Population Tubulin-Different-Phenotype (%) [1]: 10% and 26%
- Total Cell Count [1]: 106 and 140
- Population Apoptotic (%) [2]: 40% and 29%
- Population Fragmented Nuclei (%) [2]: 20% and 17%
- Population Healthy Nuclei (%) [2]: 62% and 45%
- Population Hoechst High Intensity Objects (%) [2]: 1% and 6%
- Population Membrane Permeable-Phenotype (%) [2]: 1% and 2%
- Population Mitochondria Different-Phenotype (%) [2]: 6% and 10%
- Population Mitotic Cells (%) [2]: 60% and 70%
- Population Normal (%) [2]: 98% and 93%
- Population Pyknosed Nuclei (%) [2]: 17% and 36%
- Population Tubulin-Different-Phenotype (%) [2]: 31% and 57%
- Total Cell Count [2]: 119 and 90
- Population Apoptotic (%) [3]: 20% and 52%
- Population Fragmented Nuclei (%) [3]: 16% and 30%
- Population Healthy Nuclei (%) [3]: 78% and 57%
- Population Hoechst High Intensity Objects (%) [3]: 0% and 2%
- Population Membrane Permeable-Phenotype (%) [3]: 0% and 1%
- Population Mitochondria Different-Phenotype (%) [3]: 1% and 7%
- Population Mitotic Cells (%) [3]: 80% and 47%
- Population Normal (%) [3]: 100% and 97%
- Population Pyknosed Nuclei (%) [3]: 4% and 12%
- Population Tubulin-Different-Phenotype (%) [3]: 10% and 28%
- Total Cell Count [3]: 102 and 161
- Population Apoptotic (%) [4]: 50% and 32%
- Population Fragmented Nuclei (%) [4]: 20% and 26%
- Population Healthy Nuclei (%) [4]: 68% and 41%
- Population Hoechst High Intensity Objects (%) [4]: 1%
- Population Membrane Permeable-Phenotype (%) [4]: 0%
- Population Mitochondria Different-Phenotype (%) [4]: 7% and 10%
- Population Mitotic Cells (%) [4]: 50% and 67%
- Population Normal (%) [4]: 98%
- Population Pyknosed Nuclei (%) [4]: 11% and 31%
- Population Tubulin-Different-Phenotype (%) [4]: 29% and 65%
- Total Cell Count [4]: 122 and 98
- Population Apoptotic (%) [5]: 44% and 60%
- Population Fragmented Nuclei (%) [5]: 18% and 35%
- Population Healthy Nuclei (%) [5]: 73% and 55%
- Population Hoechst High Intensity Objects (%) [5]: 1% and 2%
- Population Membrane Permeable-Phenotype (%) [5]: 1% and 5%
- Population Mitochondria Different-Phenotype (%) [5]: 1% and 3%
- Population Mitotic Cells (%) [5]: 55% and 40%
- Population Normal (%) [5]: 98% and 97%
- Population Pyknosed Nuclei (%) [5]: 8%
- Population Tubulin-Different-Phenotype (%) [5]: 16% and 25%
- Total Cell Count [5]: 112 and 171
- Population Apoptotic (%) [6]: 23% and 39%
- Population Fragmented Nuclei (%) [6]: 30% and 40%
- Population Healthy Nuclei (%) [6]: 55% and 37%
- Population Hoechst High Intensity Objects (%) [6]: 4% and 2%
- Population Membrane Permeable-Phenotype (%) [6]: 2% and 0%
- Population Mitochondria Different-Phenotype (%) [6]: 4% and 10%
- Population Mitotic Cells (%) [6]: 76% and 60%
- Population Normal (%) [6]: 95% and 97%
- Population Pyknosed Nuclei (%) [6]: 13% and 22%
- Population Tubulin-Different-Phenotype (%) [6]: 35% and 69%
- Total Cell Count [6]: 133 and 107

SMILES: COC[C@@H](c1ccc(C(F)(F)F)cc1)N1CCN(C2(C)CCN(C(=O)c3c(C)ncnc3C)CC2)C[C@@H]1C.O=C(O)/C=C\C(=O)O [VICRIVIROC MALEATE]
- Population Apoptotic (%) [1]: 36%
- Population Fragmented Nuclei (%) [1]: 23%
- Population Healthy Nuclei (%) [1]: 53% and 51%
- Population Hoechst High Intensity Objects (%) [1]: 4%
- Population Membrane Permeable-Phenotype (%) [1]: 2% and 5%
- Population Mitochondria Different-Phenotype (%) [1]: 11% and 13%
- Population Mitotic Cells (%) [1]: 63%
- Population Normal (%) [1]: 95%
- Population Pyknosed Nuclei (%) [1]: 22% and 25%
- Population Tubulin-Different-Phenotype (%) [1]: 16% and 41%
- Total Cell Count [1]: 138 and 190
- Population Apoptotic (%) [2]: 58% and 33%
- Population Fragmented Nuclei (%) [2]: 26% and 48%
- Population Healthy Nuclei (%) [2]: 59% and 33%
- Population Hoechst High Intensity Objects (%) [2]: 17% and 20%
- Population Membrane Permeable-Phenotype (%) [2]: 2% and 12%
- Population Mitochondria Different-Phenotype (%) [2]: 4%
- Population Mitotic Cells (%) [2]: 41% and 66%
- Population Normal (%) [2]: 82% and 79%
- Population Pyknosed Nuclei (%) [2]: 14% and 18%
- Population Tubulin-Different-Phenotype (%) [2]: 45% and 67%
- Total Cell Count [2]: 208 and 186
- Population Apoptotic (%) [3]: 66% and 30%
- Population Fragmented Nuclei (%) [3]: 21% and 28%
- Population Healthy Nuclei (%) [3]: 57% and 50%
- Population Hoechst High Intensity Objects (%) [3]: 3%
- Population Membrane Permeable-Phenotype (%) [3]: 1% and 8%
- Population Mitochondria Different-Phenotype (%) [3]: 7% and 20%
- Population Mitotic Cells (%) [3]: 33% and 69%
- Population Normal (%) [3]: 96%
- Population Pyknosed Nuclei (%) [3]: 20% and 21%
- Population Tubulin-Different-Phenotype (%) [3]: 18% and 41%
- Total Cell Count [3]: 138 and 204
- Population Apoptotic (%) [4]: 73% and 42%
- Population Fragmented Nuclei (%) [4]: 23% and 46%
- Population Healthy Nuclei (%) [4]: 64% and 39%
- Population Hoechst High Intensity Objects (%) [4]: 12% and 21%
- Population Membrane Permeable-Phenotype (%) [4]: 0% and 8%
- Population Mitochondria Different-Phenotype (%) [4]: 5% and 12%
- Population Mitotic Cells (%) [4]: 26% and 57%
- Population Normal (%) [4]: 87% and 78%
- Population Pyknosed Nuclei (%) [4]: 11% and 14%
- Population Tubulin-Different-Phenotype (%) [4]: 42% and 60%
- Total Cell Count [4]: 196 and 183
- Population Apoptotic (%) [5]: 59% and 53%
- Population Fragmented Nuclei (%) [5]: 21% and 33%
- Population Healthy Nuclei (%) [5]: 56% and 50%
- Population Hoechst High Intensity Objects (%) [5]: 3% and 5%
- Population Membrane Permeable-Phenotype (%) [5]: 0% and 9%
- Population Mitochondria Different-Phenotype (%) [5]: 7% and 19%
- Population Mitotic Cells (%) [5]: 40% and 46%
- Population Normal (%) [5]: 96% and 95%
- Population Pyknosed Nuclei (%) [5]: 21% and 15%
- Population Tubulin-Different-Phenotype (%) [5]: 34% and 58%
- Total Cell Count [5]: 127 and 180
- Population Apoptotic (%) [6]: 73% and 53%
- Population Fragmented Nuclei (%) [6]: 23% and 54%
- Population Healthy Nuclei (%) [6]: 65% and 35%
- Population Hoechst High Intensity Objects (%) [6]: 14% and 20%
- Population Membrane Permeable-Phenotype (%) [6]: 0% and 9%
- Population Mitochondria Different-Phenotype (%) [6]: 5% and 10%
- Population Mitotic Cells (%) [6]: 26% and 46%
- Population Normal (%) [6]: 85% and 79%
- Population Pyknosed Nuclei (%) [6]: 10% and 9%
- Population Tubulin-Different-Phenotype (%) [6]: 48% and 61%
- Total Cell Count [6]: 206 and 193
